Shown are actives, neighbours in structure and some others; about 3% of the full set was active somewhere.
JMJD2C inh: inhibitors of human GASC-1 (JMJD2C) demethylase | Q9H3R0 | GST-JMJD2C(1-420) H3K9me3 demethylation, DELFIA europium | inhibition, % at 2.35 µM | actives 0.069% (n = 330,000) | AID 2099;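 active = more than half of a compound's replicate wells show inhibition beyond 50%, single wells judged on their own value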;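 note: signal counts dimethyl H3K9 product captured on neutravidin plate; 0% = median of DMSO wells and 100% = 0.3 times that DMSO median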
Target sequence (Q9H3R0 1-420 limits assumed): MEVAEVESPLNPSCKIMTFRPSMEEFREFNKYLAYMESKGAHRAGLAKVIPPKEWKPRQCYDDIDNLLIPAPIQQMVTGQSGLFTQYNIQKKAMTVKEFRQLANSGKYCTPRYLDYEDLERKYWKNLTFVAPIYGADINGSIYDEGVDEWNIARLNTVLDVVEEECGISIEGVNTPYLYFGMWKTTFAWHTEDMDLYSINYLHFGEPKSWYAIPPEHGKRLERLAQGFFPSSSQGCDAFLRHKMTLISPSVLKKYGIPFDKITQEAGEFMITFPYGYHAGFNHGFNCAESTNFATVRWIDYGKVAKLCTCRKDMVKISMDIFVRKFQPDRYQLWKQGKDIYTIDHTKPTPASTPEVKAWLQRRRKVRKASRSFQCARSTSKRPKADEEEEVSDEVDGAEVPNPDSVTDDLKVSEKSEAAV
NPR2 activator: GC-B (human) receptor activation | HEK293-GC-B cells, CNP EC30, cGMP TR-FRET; 0% at EC30 CNP, 100% saturating CNP | P20594 | activation, % at 10 µM | actives 0.11% (n = 370,000);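 active = activation at 10 µM reaching about 35% in either raw or pattern-adjusted values, limit read from the data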
Hep lipid drop: hepatic lipid droplet formation modulation | inhibition, % at 6.5 µM | actives 0.4% (n = 240,000) | AML12 mouse hepatocytes, oleate lipid droplets, BODIPY imaging;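 active = lipid droplet intensity inhibited by at least 50%, with more than 500 cells counted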
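material = mouse AML12 hepatocyte cell line, fixed after treatment | also added = 100 µM oleic acid challenge | doses = compound at 6.5 µM only | schedule = overnight exposure | technique = Image-based BODIPY and DAPI two-channel analysis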
NR3A LBD binder: NR3A (human) ligand-binding domain modulation. NR3A LBD differential scanning fluorimetry, Tm shift; 0% = protein alone, 100% = glycine-bound protein. Tm shift relative to glycine control, % at 25 µM. actives 2.5% (n = 340,000);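 active = melting temperature shift of at least 10% of the positive control shift, at one fixed dose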
NPR1 activator: GC-A (human) enzyme activation. P16066. HEK293 GC-A cells, cGMP TR-FRET, EC30 ANP; 0% at EC30 ANP, 100% saturating ANP. activation, % at 10 µM. actives 0.14% (n = 370,000). AID 1671463; in the data active = activation above about 40%
aDG glyco up: alpha-DG glycosylation activation. Pro5-aDG cells, alpha-DG glycosylation AlphaScreen (IIH6); 0% Pro5, 100% B10-LARGE cell signal. activation, % at 10 µM. actives 0.22% (n = 360,000). AID 624168;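 active = activation of at least 8% versus controls, or a plate z-score of at least 8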;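 note: Pro5 are CHO cells carrying HIG-tagged alpha-DG that lacks glycosylation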
An asterisk follows results filed as active; . = no result given.

SMILES	JMJD2C inh	NPR2 activator	Hep lipid drop	NR3A LBD binder	NPR1 activator	aDG glyco up
CCc1ccc2c(c1)C(=O)c1ccccc1C2=O	-7	-9	20	18*	-3	1
C[C@H]1C2CC(OC(=O)Nc3ccc(C(F)(F)F)cc3)C(C2)[C@H]2CCCCN21 (stereo partly drawn)	.	-2	.	.	-2	.
O=C(Nc1cccnc1)c1cc(F)c(F)cc1Cl	1	-3	14	-1	-2	0
O=C(Nc1ccc(F)cc1)N[C@H]1CC[C@H](CCNS(=O)(=O)c2cccc(Cl)c2)O[C@@H]1CO	.	1	.	.	1	0
CSc1ccccc1NC(=O)Cc1ccccc1	-2	1	-1	0	1	2
O=C1C=C(Nc2ccccc2)c2ccccc2C1=O	-21	-7	-11	-2	-5	11*
Cn1c(=O)oc2cc(S(=O)(=O)N3CCN(c4ccccc4F)CC3)ccc21	0	3	6	12*	-3	1
Cc1ccccc1C(=O)OCC(=O)N(C)c1c(N)n(Cc2ccccc2)c(=O)[nH]c1=O	3	-2	.	2	1	0
CN(C(=O)COC(=O)c1c2c(nc3ccccc13)/C(=C/c1cccc([N+](=O)[O-])c1)CCC2)C1CCS(=O)(=O)C1 (stereo not drawn)	2	9	-35	3	6	-1
CCCOc1ccc(C(=O)Nn2c(C)nc3ccccc3c2=O)cc1	7	2	.	11*	2	0
CCn1c(=O)c(=O)n(CC)c2cc(S(=O)(=O)Nc3ccc(C)cc3)ccc21	7	0	0	0	0	0
COc1ccc(CCNC(=O)Cn2ncc3c2-c2cc(C)ccc2OC3)cc1	.	-1	.	.	-10	.
COC(=O)[C@H](N[C@H](/C=C/c1ccccc1)[C@@H](O)Cc1ccccc1)c1ccccc1	.	-4	.	.	36	.
N#C/C(=C/c1ccc(N2CCCCC2)o1)c1cccc(F)c1	-14	7	32	-4	9	0
CC(C)C[C@@H](CN1CCCC1CN1C(=S)NC[C@@H]1Cc1ccc(O)cc1)N1C[C@H](Cc2ccc(O)cc2)N(CC2CCCCC2)C1=S (stereo partly drawn)	.	3	.	33*	2	0
COc1ccc(N2C(=O)c3[nH]nc(-c4ccccc4)c3C2c2ccc(Br)cc2)cc1 (stereo not drawn)	.	1	.	.	-3	.
Cc1cc(O)c(NC(=O)c2cccc([N+](=O)[O-])c2)cc1C	7	2	-14	17*	2	0
Fc1ccccc1NC(=S)Nc1ccc(Br)cc1	-5	2	2	25*	6	0
Cc1ccc(-c2nnc(-c3cccc4ccccc34)o2)cc1	.	-11	.	-2	-4	0
COc1ccc(-c2cc(C#N)nc(N3CCN(C)CC3)n2)cc1	-9	7	2	0	4	1
COc1ccc(S(=O)(=O)NCCS(=O)(=O)N2CCN(c3ccccc3)CC2)cc1	-4	-1	.	19*	0	0
CCOc1ccc(NC(=O)CC2C(=O)N(C)C(=S)N2Cc2ccc3c(c2)OCO3)cc1 (stereo not drawn)	1	-23	-15	12*	0	2
COc1ccc(NC(=S)Nc2cc(-c3ccccc3)[nH]n2)cc1Cl	2	11	0	34*	20	0
O=C(COc1ccc(-c2ccccc2)cc1)N/N=C/c1cc(O)ccc1Br	-3	-3	-6	20*	-6	0
C=C(C)CNC(=S)NNC(=O)c1ccncc1	3	4	5	-4	4	0
COc1ccc(C=Nn2c(-c3n[nH]c4c3CCC4)n[nH]c2=S)cc1OCc1ccccc1	.	6	.	.	2	.
COc1cc(/C=C2\OC(=O)c3c(OC)cccc32)ccc1O	-5	11	0	17*	13	0
Cc1n[nH]c(C)c1S(=O)(=O)N1CCC(C(=O)O)CC1	-3	10	.	-1	-1	0
O=C(N[C@H](C(=O)N1CCC[C@H]1C(=O)NC1CCCC1)C1CCCCC1)c1cccs1	.	1	.	.	2	.

Bioassay records: PubChem, several laboratories
